According to ChEMBL document CHEMBL3352485 (J Med Chem, 2014):
Active and inactive are the calls of the source. No cut-off for these calls is given here. Where a SMILES comes first, the peptide text is derived from it. [ ]: non-standard residue; d: D form. Arg(Me) = CNC(=N)NCCC[C@H](N)C(=O)O; d4Pal = N[C@H](Cc1ccncc1)C(=O)O; azaGly = NNC(=O)O

Columns and labels:
[1] = target: T1, KiSS-1 receptor (Homo sapiens, UniProt Q969F8); assay: Agonist activity at human KISS1R transfected in CHO cells assessed as intracellular calcium flux after 24 hrs by functional FLIPR assay; format: cell-based
How it was run: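 CHO cells stably expressing human KISS1R were seeded at 15 000 cells/mL, cultured 24 h, then loaded with fluo-3 for 1 h at 37 °C in HBSS/HEPES (pH 7.4) with probenecid and FBS. Cells were washed in HBSS with 2.5 mM probenecid. Peptides came from 1 mM DMSO stocks diluted in buffer containing probenecid, 0.2% BSA and 0.1% CHAPS. Fluorescence was recorded on FLIPR for 3 min; peak counts over 0–180 s gave agonist activity.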

[2] = Mean residence time in Sprague-Dawley rat at 1 mg/kg, iv after 24 hrs by LC-MS/MS analysis; format: ADME, organism-based; parameters: dose 1 mg/kg, route intravenous; settings: in vivo
How it was run: (§1)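 Male Crl:CD(SD) rats (3 per group) got a single intravenous dose of 1 mg/kg. Blood was drawn at 5, 10, 15 and 30 min and at 1, 2, 4, 8 and 24 h. Plasma proteins were removed with 0.2% formic acid/methanol and acetonitrile, and the supernatant was treated with 0.4% formic acid. Peptide was quantified by LC-MS. Noncompartmental parameters were derived per rat, reported as mean ± SD (n = 3).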

[3] = Volume of distribution at steady state in Sprague-Dawley rat at 1 mg/kg, iv after 24 hrs by LC-MS/MS analysis; format: ADME, organism-based; parameters: dose 1 mg/kg, route intravenous; settings: in vivo, read-out: Vdss; how it was run: as §1
[4] = AUC (0 to 24 hrs) in Sprague-Dawley rat at 1 mg/kg, sc after 24 hrs by LC-MS/MS analysis; format: ADME, organism-based; parameters: time < 24 hr, dose 1 mg/kg, route subcutaneous; settings: plasma
How it was run: (§2)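 Single subcutaneous dose of 1 mg/kg in male Crl:CD(SD) rats, n = 3 per group. Blood was sampled from 5 min to 24 h (5, 10, 15, 30 min; 1, 2, 4, 8, 24 h). Plasma was deproteinized with formic acid/methanol and acetonitrile, and peptide levels were measured by LC-MS. Noncompartmental analysis per animal gave Cmax, Tmax, AUC0-24h, MRT and BA; values are mean ± SD (n = 3).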

[5] = C5min in Sprague-Dawley rat at 1 mg/kg, iv after 5 mins by LC-MS/MS analysis; settings: in vivo, read-out: Cmin
[6] = Stability of the compound in aqueous solution assessed as residual ratio at pH 7 up to 1 week by HPLC analysis relative to initial level; format: physicochemical
How it was run: (§3)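 Peptides in aqueous solution at pH 1.2 (JP1, containing 10% acetonitrile), 3, 5 or 7 were kept in the dark at 37 °C for up to 2 weeks. Peptide remaining was quantified from HPLC peak area, with detection at 230–280 nm. The residual ratio (stability index) was expressed relative to the time-0 amount, taken as 100%.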

[7] = Stability of the compound in aqueous solution assessed as residual ratio at pH 7 up to 2 weeks by HPLC analysis relative to initial level; format: physicochemical; how it was run: as §3
[8] = AUC (0 to 24 hrs) in Sprague-Dawley rat at 1 mg/kg, iv after 24 hrs by LC-MS/MS analysis; format: ADME, organism-based; parameters: time < 24 hr, dose 1 mg/kg, route intravenous; settings: plasma; how it was run: as §1
[9] = Cmax in Sprague-Dawley rat at 1 mg/kg, sc after 24 hrs by LC-MS/MS analysis; format: ADME, organism-based; parameters: dose 1 mg/kg, route subcutaneous; settings: in vivo; how it was run: as §2
[10] = Stability of the compound in aqueous solution assessed as residual ratio at pH 5 up to 1 week by HPLC analysis relative to initial level; format: physicochemical; how it was run: as §3
[11] = Mean residence time in Sprague-Dawley rat at 1 mg/kg, sc after 24 hrs by LC-MS/MS analysis; format: ADME, organism-based; parameters: dose 1 mg/kg, route subcutaneous; settings: in vivo; how it was run: as §2
[12] = tested on: Rattus norvegicus; assay: Testosterone-suppressive activity in Crl:CD(SD) rat assessed as number of animal with plasma testosterone level below the limit of detection at 0.1 nmol/hr, sc through osmotic pumps measured after 6 days by RIA; format: functional
How it was run: (§4)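 Peptide was dissolved in distilled water or 50% DMSO as 0.1–2 mM pump solutions and delivered by ALZET osmotic pumps implanted subcutaneously in the back of 9-week-old male Crl:CD(SD) rats (n = 5) under ether. Controls received distilled-water pumps. After 6 days, rats were decapitated and plasma was recovered with aprotinin/EDTA. Testosterone was measured by RIA, and the number of rats below the detection limit (0.04 ng/mL) was counted.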

[13] = Stability of the compound in aqueous solution assessed as residual ratio at pH 3 up to 1 week by HPLC analysis relative to initial level; format: physicochemical; how it was run: as §3
[14] = tested on: Rattus norvegicus; assay: Testosterone-suppressive activity in Crl:CD(SD) rat assessed as number of animal with plasma testosterone level below the limit of detection at 2 nmol/hr, sc through osmotic pumps measured after 6 days by RIA; format: functional; how it was run: as §4
[15] = tested on: Rattus norvegicus; assay: Testosterone-suppressive activity in Crl:CD(SD) rat assessed as number of animal with plasma testosterone level below the limit of detection at 0.3 nmol/hr, sc through osmotic pumps measured after 6 days by RIA; format: functional; how it was run: as §4
[16] = Stability of the compound in aqueous solution assessed as residual ratio at pH 5 up to 2 weeks by HPLC analysis relative to initial level; format: physicochemical; how it was run: as §3
[17] = Total clearance in Sprague-Dawley rat at 1 mg/kg, iv after 24 hrs by LC-MS/MS analysis; format: ADME, organism-based; parameters: dose 1 mg/kg, route intravenous; settings: in vivo; how it was run: as §1
[18] = target: T2, KiSS-1 receptor (Rattus norvegicus, UniProt Q924U1); assay: Agonist activity at rat KISS1R transfected in CHO cells assessed as intracellular calcium flux after 24 hrs by functional FLIPR assay; format: cell-based
[19] = Stability of the compound in aqueous solution (JP1) assessed as residual ratio at pH 1.2 up to 1 week by HPLC analysis relative to initial level; format: physicochemical; how it was run: as §3
[20] = Tmax in Sprague-Dawley rat at 1 mg/kg, sc after 24 hrs by LC-MS/MS analysis; format: ADME, organism-based; parameters: dose 1 mg/kg, route subcutaneous; settings: in vivo; how it was run: as §2
[21] = target: T2, KiSS-1 receptor; assay: Displacement of radioligand from rat KISS1R transfected in CHO cells; format: cell-based
[22] = target: T1, KiSS-1 receptor; assay: Displacement of radioligand from human KISS1R transfected in CHO cells; format: cell-based
How it was run: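 Binding used membrane fractions prepared from CHO cells expressing recombinant human KISS1R.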

[23] = Stability of the compound in aqueous solution (JP1) assessed as residual ratio at pH 1.2 up to 2 weeks by HPLC analysis relative to initial level; format: physicochemical; how it was run: as §3
[24] = tested on: Rattus norvegicus; assay: Testosterone-suppressive activity in Crl:CD(SD) rat assessed as number of animal with plasma testosterone level below the limit of detection at 0.5 nmol/hr, sc through osmotic pumps measured after 6 days by RIA; format: functional; how it was run: as §4
[25] = Stability of the compound in aqueous solution assessed as residual ratio at pH 3 up to 2 weeks by HPLC analysis relative to initial level; format: physicochemical; how it was run: as §3
[26] = tested on: Rattus norvegicus; assay: Testosterone-suppressive activity in Crl:CD(SD) rat assessed as plasma testosterone level below the limit of detection at 10 to 100 pmol/hr, sc continuous administration through osmotic pumps measured up to 1 week by RIA; format: functional, organism-based
How it was run: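 Peptide in 50% DMSO was diluted in distilled water to 10, 30 or 100 μM pump solutions, giving 10–100 pmol/h by subcutaneous ALZET osmotic pump in male Crl:CD(SD) rats (n = 5). Vehicle served as control. Plasma testosterone was measured by RIA after 1 or 4 weeks, with values below 0.04 ng/mL set to 0.04. Results are mean ± SD of five rats, tested by one-tailed Shirley–Williams test versus vehicle.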

[27] = tested on: Rattus norvegicus; assay: Testosterone-suppressive activity in Crl:CD(SD) rat assessed as number of animal with plasma testosterone level below the limit of detection at 0.05 mol/hr, sc through osmotic pumps measured after 6 days by RIA; format: functional
[28] = tested on: Rattus norvegicus; assay: Testosterone-suppressive activity in Crl:CD(SD) rat assessed as number of animal with plasma testosterone level below the limit of detection […], sc through osmotic pumps measured after 6 days by RIA; format: functional
[29] = Bioavailability in Sprague-Dawley rat at 1 mg/kg, sc after 24 hrs by LC-MS/MS analysis; format: ADME, organism-based; settings: in vivo; how it was run: as §2

T1 sequence (Q969F8 whole entry): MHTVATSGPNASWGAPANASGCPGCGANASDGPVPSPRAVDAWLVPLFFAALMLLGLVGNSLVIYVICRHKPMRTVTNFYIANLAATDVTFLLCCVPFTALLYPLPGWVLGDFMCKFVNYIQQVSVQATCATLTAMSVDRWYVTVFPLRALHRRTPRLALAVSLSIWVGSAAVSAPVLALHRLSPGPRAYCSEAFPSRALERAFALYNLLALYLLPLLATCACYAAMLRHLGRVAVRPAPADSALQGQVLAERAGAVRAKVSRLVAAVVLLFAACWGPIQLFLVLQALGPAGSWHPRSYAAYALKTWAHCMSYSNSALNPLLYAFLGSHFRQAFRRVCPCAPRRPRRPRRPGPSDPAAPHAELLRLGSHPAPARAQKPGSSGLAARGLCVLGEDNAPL
T2 sequence (Q924U1 whole entry): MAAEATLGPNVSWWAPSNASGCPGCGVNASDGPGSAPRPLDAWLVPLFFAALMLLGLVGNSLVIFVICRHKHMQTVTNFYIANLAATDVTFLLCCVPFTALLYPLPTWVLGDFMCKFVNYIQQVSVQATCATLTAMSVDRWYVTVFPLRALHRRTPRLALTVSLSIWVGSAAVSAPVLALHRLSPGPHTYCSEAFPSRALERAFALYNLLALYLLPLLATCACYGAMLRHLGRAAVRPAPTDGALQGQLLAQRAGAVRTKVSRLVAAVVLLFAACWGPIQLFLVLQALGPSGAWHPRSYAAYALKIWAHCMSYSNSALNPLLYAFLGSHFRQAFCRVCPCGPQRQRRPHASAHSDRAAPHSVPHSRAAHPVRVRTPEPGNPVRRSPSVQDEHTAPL

CNC(=N)NCCC[C@H](NC(=O)[C@H](CC(C)C)NC(=O)NNC(=O)[C@H](Cc1ccccc1)NC(=O)[C@H](CO)NC(=O)[C@H](CC(N)=O)NC(=O)[C@@H](Cc1ccncc1)NC(=O)[C@H](N)Cc1ccc(O)cc1)C(=O)N[C@@H](Cc1ccccc1)C(N)=O [KISS1-305] (H-[dY][d4Pal]NSF[azaGly]L[Arg(Me)]F-NH2)
EC50 [1]: 2.6 nM
MRT [2]: 22.8 min
Vd [3]: 1.58 L/kg
AUC(0-t) at 24 h [4]: 96 ng·h/mL
concentration at 5 min [5]: 969 ng/mL
remaining at 168 h [6]: 54.9%
remaining at 336 h [7]: 28%
AUC(0-t) at 24 h [8]: 239 ng·h/mL
Cmax [9]: 145 ng/mL
remaining at 168 h [10]: 94.8%
MRT [11]: 36.6 min
Activity [12]: 0 rats (n = 5)
remaining at 168 h [13]: 99.4%
Activity [14]: 100%
Activity [15]: 0%
remaining at 336 h [16]: 91.2%
clearance [17]: 69.9 mL/min/kg
EC50 [18]: 10 nM
remaining at 168 h [19]: 60.3%
Tmax [20]: 8.4 min
Ki [21]: 0.14 nM
Ki [22]: 0.11 nM
remaining at 336 h [23]: 32.8%
Activity [24]: 60%
remaining at 336 h [25]: 100%

CNC(=N)NCCC[C@H](NC(=O)[C@H](CC(C)C)NC(=O)NNC(=O)[C@H](Cc1ccccc1)NC(=O)[C@@H](NC(=O)[C@H](CC(N)=O)NC(=O)[C@@H](Cc1ccncc1)NC(=O)[C@@H](Cc1ccc(O)cc1)NC(C)=O)[C@@H](C)O)C(=O)N[C@@H](Cc1c[nH]c2ccccc12)C(N)=O
EC50 [1]: 0.75 nM
MRT [2]: 41.4 min
Vd [3]: 0.547 L/kg
inhibition [26]: Active
AUC(0-t) at 24 h [4]: 152 ng·h/mL
concentration at 5 min [5]: 2070 ng/mL
remaining at 168 h [6]: 82.6%
remaining at 336 h [7]: 69.8%
AUC(0-t) at 24 h [8]: 1260 ng·h/mL
Activity [27]: 5%
Cmax [9]: 90 ng/mL
remaining at 168 h [10]: 98.5%
MRT [11]: 64.2 min
remaining at 168 h [13]: 98.7%
Activity [28]: 2 animals
remaining at 336 h [16]: 97%
clearance [17]: 13.2 mL/min/kg
bioavailability [29]: 12.1%
EC50 [18]: 4.1 nM
remaining at 168 h [19]: 58.3%
Tmax [20]: 25.2 min
Ki [21]: 0.17 nM
Ki [22]: 0.089 nM
remaining at 336 h [23]: 33%
remaining at 336 h [25]: 96.8%
